These results are taken from ChEMBL document CHEMBL2407003, “Effects of (-)-epicatechin and derivatives on nitric oxide mediated induction of mitochondrial proteins” (Bioorg Med Chem Lett, 2013).

Assay [1] in a line: Upregulation of mitochondrial complex-1 expression in BCAEC at EC50 after 48 hrs by Western blot analysis in presence of L-NAME. The assay is classed as functional. As to conditions: Bos taurus.
Assay [2] can be described thus: Upregulation of mitofilin expression in BCAEC at EC50 after 48 hrs by Western blot analysis in presence of L-NAME. As to conditions: Bos taurus. The assay is classed as functional.
The nature of assay [3]: Upregulation of mitochondrial complex-1 expression in BCAEC at EC50 after 48 hrs by Western blot analysis relative to control. The assay is classed as functional. As to conditions: Bos taurus. Background: A western blot detects proteins with antibodies after separation by electrophoresis.
Assay [4] concerns the target T1, Citrate synthase, mitochondrial (Bos taurus) (UniProt Q29RK1).
T1 sequence (whole entry): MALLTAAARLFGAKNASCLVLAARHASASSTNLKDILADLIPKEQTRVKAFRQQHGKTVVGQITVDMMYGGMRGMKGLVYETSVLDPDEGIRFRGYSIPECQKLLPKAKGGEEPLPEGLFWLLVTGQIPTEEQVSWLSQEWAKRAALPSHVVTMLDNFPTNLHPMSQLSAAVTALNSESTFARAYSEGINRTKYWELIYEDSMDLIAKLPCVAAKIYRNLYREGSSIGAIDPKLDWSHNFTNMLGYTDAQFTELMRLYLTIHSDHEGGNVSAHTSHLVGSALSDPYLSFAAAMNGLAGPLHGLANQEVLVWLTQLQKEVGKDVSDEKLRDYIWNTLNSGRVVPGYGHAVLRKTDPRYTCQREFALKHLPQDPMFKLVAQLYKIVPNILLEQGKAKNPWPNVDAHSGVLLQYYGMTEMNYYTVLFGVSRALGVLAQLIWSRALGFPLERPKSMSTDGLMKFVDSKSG
The experiment in a line: Induction of citrate synthase activity in BCAEC at EC50 after 48 hrs relative to control.

The target in assay [5] is T2, Nitric oxide synthase 3 (Bos taurus, UniProt P29473).
T2 sequence (P29473 whole entry): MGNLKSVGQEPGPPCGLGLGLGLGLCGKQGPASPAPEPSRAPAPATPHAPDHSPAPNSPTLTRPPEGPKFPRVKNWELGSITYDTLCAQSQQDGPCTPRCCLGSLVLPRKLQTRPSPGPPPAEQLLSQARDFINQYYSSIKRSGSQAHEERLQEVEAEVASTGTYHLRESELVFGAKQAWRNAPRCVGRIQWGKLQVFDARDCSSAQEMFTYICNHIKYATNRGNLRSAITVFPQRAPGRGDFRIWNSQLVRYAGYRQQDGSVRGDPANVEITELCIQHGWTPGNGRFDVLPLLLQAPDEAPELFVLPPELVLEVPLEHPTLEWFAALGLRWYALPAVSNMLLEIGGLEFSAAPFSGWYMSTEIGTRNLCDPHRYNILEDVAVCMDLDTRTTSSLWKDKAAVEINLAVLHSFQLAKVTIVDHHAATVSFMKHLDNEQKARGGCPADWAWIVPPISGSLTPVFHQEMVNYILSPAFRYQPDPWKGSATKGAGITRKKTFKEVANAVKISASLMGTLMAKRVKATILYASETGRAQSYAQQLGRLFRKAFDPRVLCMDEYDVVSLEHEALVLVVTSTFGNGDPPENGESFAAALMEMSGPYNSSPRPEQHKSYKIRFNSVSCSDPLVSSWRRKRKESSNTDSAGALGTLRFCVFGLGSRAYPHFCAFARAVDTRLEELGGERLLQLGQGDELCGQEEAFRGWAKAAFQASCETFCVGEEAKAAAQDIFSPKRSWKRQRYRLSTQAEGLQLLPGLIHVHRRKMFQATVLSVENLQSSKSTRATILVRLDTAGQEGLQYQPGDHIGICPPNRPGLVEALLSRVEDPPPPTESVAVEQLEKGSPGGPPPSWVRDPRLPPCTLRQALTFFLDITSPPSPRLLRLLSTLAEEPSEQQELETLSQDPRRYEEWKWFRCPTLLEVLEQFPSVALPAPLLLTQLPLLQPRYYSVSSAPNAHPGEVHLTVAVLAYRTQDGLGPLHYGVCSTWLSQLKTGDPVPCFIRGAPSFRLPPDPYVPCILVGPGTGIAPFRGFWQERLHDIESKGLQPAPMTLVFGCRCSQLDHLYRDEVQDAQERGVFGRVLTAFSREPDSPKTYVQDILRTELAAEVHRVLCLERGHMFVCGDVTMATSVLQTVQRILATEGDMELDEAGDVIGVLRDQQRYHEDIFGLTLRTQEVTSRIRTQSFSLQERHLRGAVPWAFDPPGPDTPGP
The experiment in a line: Activation of eNOS in BCAEC assessed as increase in nitric oxide level after 10 mins by fluorometric analysis. The gist of the method: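 Bovine coronary artery endothelial cells, in triplicate, were exposed to a range of concentrations of each compound. Medium was collected 10 min after treatment, and NO was quantified as nitrite/nitrate with a commercial kit. Sigmoidal concentration-response curves were fitted to the triplicate means to give EC50.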

Assay [6] in a line: Upregulation of porin expression in BCAEC at EC50 after 48 hrs by Western blot analysis. Type of assay: functional. As to conditions: Bos taurus.
Assay [7] can be described thus: Upregulation of porin expression in BCAEC at EC50 after 48 hrs by Western blot analysis in presence of L-NAME. As to conditions: Bos taurus. The assay is classed as functional.
Assay [8] in a line: Upregulation of mitochondrial complex-2 expression in BCAEC at EC50 after 48 hrs by Western blot analysis in presence of L-NAME. Type of assay: functional. As to conditions: Bos taurus.
Assay [9] addresses T1, Citrate synthase, mitochondrial (Bos taurus). The experiment in a line: Induction of citrate synthase activity in BCAEC at EC50 after 48 hrs in presence of L-NAME.
Assay [10] in a line: Upregulation of TFAM expression in BCAEC at EC50 after 48 hrs by Western blot analysis in presence of L-NAME. Type of assay: functional. As to conditions: Bos taurus.
The nature of assay [11]: Upregulation of mitofilin expression in BCAEC at EC50 after 48 hrs by Western blot analysis. The assay is classed as functional. As to conditions: Bos taurus.
The nature of assay [12]: Upregulation of mitochondrial complex-2 expression in BCAEC at EC50 after 48 hrs by Western blot analysis relative to control. Type of assay: functional. As to conditions: Bos taurus.
The nature of assay [13]: Upregulation of TFAM expression in BCAEC at EC50 after 48 hrs by Western blot analysis. Type of assay: functional. As to conditions: Bos taurus.
A short description of assay [14]: Upregulation of mitochondrial complex-1 expression in BCAEC at 100 nmol/L after 48 hrs by Western blot analysis. The assay is classed as functional. As to conditions: Bos taurus.
Assay [15] in a line: Upregulation of mitochondrial complex-1 expression in BCAEC at 0.01 nmol/L after 48 hrs by Western blot analysis. Type of assay: functional. As to conditions: Bos taurus.

SMILES strings stand for the structures. Activity calls are given as the source filed them. The rule behind the calls is not given here.

In general, EC50 refers to the concentration giving half of the maximal effect. `CCOc1cc([C@H]2Oc3cc(O)cc(O)c3C[C@H]2O)ccc1O`: the outcome in assay [1], in assay [2], in assay [3], in assay [7], in [8] and in [9] was inactive. This compound had an Activity in assay [4] of 30%. Also, in assay [5], the 50% effective concentration (EC50) came out at 1 nM. The outcome in assay [6] was Active.
`Oc1cc(O)c2c(c1)O[C@H](c1ccc(O)c(O)c1)[C@H](O)C2` [(-)-EPICATECHIN]: the outcome in assay [10], in assay [1], in [2], in assay [6], in [7] and in assay [8] was inactive. For the same compound, the outcome in assay [9] was inactive. The result in [11], in assay [13] and in assay [14] was Active. The Activity was found to be 25% in assay [12], 20% in [3] and 30% in assay [4]. The EC50 in assay [5] stood at 2 nM.
For the compound `CC(=O)Oc1cc(OC(C)=O)c2c(c1)O[C@H](c1ccc(OC(C)=O)c(OC(C)=O)c1)[C@H](OC(C)=O)C2` [EPICATECHIN PENTAACETATE], the outcome in assay [10], in assay [1], in assay [2], in assay [7], in assay [8] and in assay [9] was inactive. Besides, the result in [11], in assay [15], in assay [13] and in assay [6] was Active. The Activity worked out at 25% in assay [12], 60% in [3] and 30% in assay [4]. The EC50 in assay [5] was determined as 0.006 nM.
